Where a name gives a salt, the structure may show the parent alone.
How the values were obtained:
[1] = assay type: in vivo, rhesus macaques (Macaca mulatta)
[2] = Plasma PK of GSK744 in Depo-Provera-treated female rhesus macaques; assay type: in vivo
Summary of the method: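 Female Indian rhesus macaques received 30 mg Depo-Provera IM on weeks -3 and 2 and monthly IM injections of long-acting test compound (8 treated, 4 controls), with three intravaginal SHIV162P3 challenges. Plasma drug levels were followed per animal and expressed as multiples of PAIC90. Plasma SHIV RNA was tracked weekly for 24 weeks by real-time RT-PCR (sensitivity 40 copies/mL) to time first vRNA detection.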

[3] = tested on: single-cycle recombinant viruses with the integrase-coding regions of FG95 mutants; test: Susceptibility of single-cycle SIV recombinant viruses to GSK744 in TZM-bl cells; assay type: cell-based; settings: Table S2
[4] = oral GSK744, humans; cited from earlier work
[5] = tested on: simian-human immunodeficiency virus (SHIV); settings: cited from earlier work
UGT1A1, UGT1A9 = settings: hepatic glucuronidation pathway; cited from earlier work
[6] = human studies, data limited; cited from earlier work
HIV = settings: TDF alone, injection drug users; cited from earlier work

SMILES	mean cervical T:P ratio ([1]; Depo-Provera-treated female macaques, 50 mg/kg GSK744 LA)	GSK744 concentrations lower on average in cervical tissues than rectal tissues ([1]; Depo-Provera-treated female macaques, 50 mg/kg GSK744 LA monthly) [fold]	mean T:P ratio in unwashed rectal tissues ([1]; Depo-Provera-treated female macaques, 50 mg/kg GSK744 LA, no saline rinse)	Kp ([1]; female, Indian, rhesus monkey, cervical tissue / plasma, intramuscular, 50 mg/kg)	plasma GSK744 concentration at first vRNA detection relative to PAIC90 ([2]; macaque FG95) [x PAIC90]	plasma GSK744 concentration at the time of challenges relative to PAIC90 ([2]; macaque FG95, three challenges)	plasma GSK744 concentration at first vRNA detection relative to PAIC90 ([2]; macaque FM26)	plasma GSK744 concentration at the time of challenges relative to PAIC90 ([2]; macaque FM26, three challenges)	viral susceptibility to GSK744 ([3]; integrase E198G mutation (FG95, week 20))	susceptibility to GSK744 in vitro ([3]; integrase P142S, I210V mutations (FG95, week 11))	apparent terminal half-life (t1/2) [4]	protection ([5]; GSK744 plasma concentrations >3x PAIC90) [%]	efficacy ([5]; GSK744 plasma concentrations ≥1x PAIC90) [%]	metabolizing enzymes (UGT1A1, UGT1A9)	relative mucosal tissue penetration [6]	reduced HIV infection (HIV) [%]
C[C@H]1CO[C@@H]2Cn3cc(C(=O)NCc4ccc(F)cc4F)c(=O)c(O)c3C(=O)N12 [GSK744]	0.09 (range: below detection to 0.20)	5	0.37 (range: 0.15 to 1.13)	~0.1	< 1	13.3–18.4 x PAIC90	≈ 2.2 x PAIC90	12.4–18.1 X PAIC90	did not decrease viral susceptibility	did not decrease susceptibility	approximately 40 hours	100	97	primarily by UGT1A1, with some involvement from UGT1A9	penetrates cervical tissue slightly more efficiently than rectal tissue	
CC(C)OC(=O)OCOP(=O)(CO[C@H](C)Cn1cnc2c(N)ncnc21)OCOC(=O)OC(C)C [TDF, tenofovir disoproxil fumarate]																49
